The source made the active and inactive calls. No cut-off for these calls is given here.
What was measured:
[1] = target: T1, 7-dehydrocholesterol reductase (Homo sapiens) (UniProt Q9UBM7); test: Ratio of BM15.766 IC50 to compound IC50 for […]-mediated cholesterol biosynthesis in human HL60 cells; type: cell-based; conditions: HL-60
T1 sequence (whole entry): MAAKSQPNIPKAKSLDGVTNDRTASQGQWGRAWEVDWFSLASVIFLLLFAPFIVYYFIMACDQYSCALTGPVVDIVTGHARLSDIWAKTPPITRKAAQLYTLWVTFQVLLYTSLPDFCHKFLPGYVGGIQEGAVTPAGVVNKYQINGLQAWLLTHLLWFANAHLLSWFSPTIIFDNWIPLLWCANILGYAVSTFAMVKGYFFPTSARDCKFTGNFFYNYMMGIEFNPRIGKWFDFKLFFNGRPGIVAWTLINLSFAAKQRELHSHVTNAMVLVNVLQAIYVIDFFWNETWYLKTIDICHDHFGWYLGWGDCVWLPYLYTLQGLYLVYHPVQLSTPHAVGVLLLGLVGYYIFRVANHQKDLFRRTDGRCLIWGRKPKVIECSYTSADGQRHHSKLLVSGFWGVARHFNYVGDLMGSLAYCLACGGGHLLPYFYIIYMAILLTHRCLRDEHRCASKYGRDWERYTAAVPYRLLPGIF

[2] = target: T2, 7-dehydrocholesterol reductase (Homo sapiens, UniProt Q9UBM7); test: Inhibition of […]-mediated cholesterol biosynthesis in human HL60 cells assessed as inhibition of 2-[13C]acetate after 24 hrs GC/MS analysis; type: cell-based, HL-60
T2 sequence (Q9UBM7 whole entry): T1 sequence (whole entry)
Procedure, shortened: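 Whole-cell cholesterol synthesis in HL-60 cells, 24 h with inhibitor and sodium 2-¹³C-acetate; six concentrations plus blank, in triplicate. Newly made labeled cholesterol (m/z 372–379, 462–469) measured by GC-MS against cholestane and normalized to Bradford protein. % inhibition against untreated control fitted to a variable-slope sigmoid, bottom fixed at 0, giving IC50; BM 15.766 as reference.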

[3] = target: T1, 7-dehydrocholesterol reductase (Homo sapiens); test: Inhibition of 7-dehydrocholesterol reductase in human HL60 cells assessed as accumulation of 7-dehydrocholesterol at 1 uM after 24 hrs by GC/MS analysis; type: cell-based; conditions: HL-60
Procedure, shortened: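 HL-60 cells (1 × 10⁶) in lipid-free HL-60 medium given inhibitor at 50 μM or 1 μM (ethanol blank) for 24 h at 37 °C, 5% CO2. Pellet saponified in 1 M NaOH, 1 h at 70 °C, then TBME microextraction with cholestane internal standard. GC-MS sterol pattern compared with blanks and with AY 9944 and BM 15.766 references.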

[4] = tested on: Yarrowia lipolytica; test: Antifungal activity against Yarrowia lipolytica DSM 1345 after 48 hrs; type: organism-based; conditions: in vivo
Procedure, shortened: (§1)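 MIC against the yeast strains determined according to DIN 58940-84; clotrimazole as positive control.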

[5] = tested on: Saccharomyces cerevisiae; test: Antimicrobial activity against Saccharomyces cerevisiae DSM 1333 after 48 hrs; type: organism-based; conditions: in vivo; procedure, shortened: as §1
[6] = tested on: Nakaseomyces glabratus; test: Antifungal activity against Candida glabrata DSM 11226 after 48 hrs; type: organism-based; conditions: in vivo; procedure, shortened: as §1
[7] = tested on: Yarrowia lipolytica; test: Antifungal activity against Yarrowia lipolytica DSM 1345 after 36 hrs by disc diffusion method; type: organism-based; conditions: in vivo
[8] = tested on: Saccharomyces cerevisiae; test: Antifungal activity against Saccharomyces cerevisiae DSM 1333 after 36 hrs by disc diffusion method; type: organism-based; conditions: in vivo
[9] = tested on: Nakaseomyces glabratus; test: Antifungal activity against Candida glabrata DSM 11226 after 36 hrs by disc diffusion method; type: organism-based; conditions: in vivo
[10] = Antifungal activity against Aspergillus brasiliensis DSM 1988 after 36 hrs by disc diffusion method
[11] = Antibacterial activity against Streptococcus entericus DSM 14446 after 36 hrs by disc diffusion method
[12] = Antibacterial activity against Staphylococcus equorum DSM 20675 after 36 hrs by disc diffusion method
[13] = Antibacterial activity against Pseudomonas antimicrobica DSM 8361 after 36 hrs by disc diffusion method; conditions: burkholderia gladioli
[14] = tested on: Escherichia coli; test: Antibacterial activity against Escherichia coli DSM 426 after 36 hrs by disc diffusion method; type: organism-based; conditions: in vivo
[15] = tested on: HL-60; test: Cytotoxicity against human HL60 cells after 24 hrs by MTT assay; type: cell-based; conditions: HL-60, 24 h
Procedure, shortened: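 MTT colorimetric assay on HL-60 promyelocytic leukemia cells (RPMI 1640, 10% FBS, no antibiotics, 37 °C, 5% CO2) as a preliminary screen for unspecific cytotoxicity; cisplatin as reference.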

[16] = Antifungal activity against Hyphopichia burtonii DSM 70663 after 36 hrs by disc diffusion method

- Ratio IC50 [1]: 200
- IC50 [2]: 2.3 nM
- 7-DHCR inhibition (active/not active) [3]: Active
- MIC [4]: > 20 µg/mL
- MIC [5]: > 20 µg/mL
- MIC [6]: > 20 µg/mL
SMILES: COc1cc2c(cc1O)CCN(CCc1ccc(Cl)cc1)C2
- Activity [7]: Non-toxic
- Activity [8]: Non-toxic
- Activity [9]: Non-toxic
- Activity [10]: Non-toxic
- Activity [11]: Non-toxic
- Activity [12]: Non-toxic
- Activity [13]: Non-toxic
- Activity [14]: Non-toxic
- IC50 [15]: > 50 µM
- Activity [16]: Non-toxic
